Reference: ChEMBL document CHEMBL3627607, “A Novel Pyrazolopyridine with in Vivo Activity in Plasmodium berghei- and Plasmodium falciparum-Infected Mouse Models from Structure-Activity Relationship Studies around the Core of Recently Identified Antimalarial Imidazopyridazines” (J Med Chem, 2015)

Tests used:
[1] = test system: Liver microsome; assay: Metabolic stability of the compound in rat liver microsomes assessed as compound remaining at 0.1 uM after 30 mins by LC-MS/MS analysis; format: ADME; conditions: 0.5 h
[2] = test system: Plasmodium berghei; assay: Antiplasmodial activity against Plasmodium berghei ANKA expressing GFP infected in mouse assessed as reduction of parasitemia level at 3 mg/kg, po qd for 4 days measured on day 4 post last dose by flow cytometric analysis relative to control; format: functional; parameters: scale not given: the % may be the effect or the level left
Outline: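 Mice (n = 3) infected with GFP-transfected P. berghei ANKA. Test agents were suspended in HPMC vehicle (0.5% w/v hydroxypropylmethylcellulose, 0.5% v/v benzyl alcohol, 0.4% v/v Tween 80, 0.9% w/v NaCl in water). Dosed orally at 4, 24, 48 and 72 h post-infection. Parasitemia read by flow cytometry on day 4 (96 h), detection limit 0.1%. Activity = control-minus-treated mean % parasitemia, relative to control.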

[3] = test system: Plasmodium berghei; assay: Antiplasmodial activity against Plasmodium berghei ANKA expressing GFP infected in mouse assessed as means survival days at 3 mg/kg, po qd for 4 days; format: functional
Outline: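 Mice (n = 3) infected with GFP-transfected P. berghei ANKA. Compounds dissolved or suspended in HPMC vehicle (0.5% w/v hydroxypropylmethylcellulose, 0.5% v/v benzyl alcohol, 0.4% v/v Tween 80, 0.9% w/v NaCl in water). Dosed orally 4, 24, 48 and 72 h after infection. Parasitemia read by flow cytometry (detection limit 0.1%). Survival recorded as mean survival time in days.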

[4] = Drug level in mouse blood at 50 mg/kg, po after 1 hr; format: ADME, organism-based; conditions: read-out: Drug uptake
Outline: (§1)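 Snapshot whole-blood levels of parent and its sulfone metabolite at 1, 4 and 24 h after the first 50 mg/kg oral dose. Samples came from the P. berghei-infected efficacy mice, dosed in HPMC suspension vehicle.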

[5] = test system: Blood; assay: Drug metabolism in mouse assessed as 5-(3-(Cyclopropylsulfonyl)phenyl)-3-(4-(methylsulfonyl)-phenyl)pyrazolo[1,5-a]pyridine level in blood at 50 mg/kg, po after 4 hrs; format: ADME, organism-based; conditions: in vivo; outline: as §1
[6] = Oral bioavailability in rat at 15 mg/kg; format: ADME, organism-based; conditions: in vivo
[7] = test system: Plasmodium falciparum; assay: Antiplasmodial activity against Plasmodium falciparum 3D7 infected in po dosed non-myelodepleted NOD-SCID IL2Rgammanull mouse engrafted with human erythrocytes assessed as reduction of parasitemia level administered qd for 4 days; format: functional; conditions: 3D7, po, 96 h
Outline: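 P. falciparum-infected engrafted NSG mice were dosed orally once daily for four consecutive days. Blood parasitemia was monitored, and a 90% effective dose was derived along with the blood exposure at that dose.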

[8] = Cmax in Plasmodium falciparum 3D7 infected in non-myelodepleted NOD-SCID IL2Rgammanull mouse engrafted with human erythrocytes at 0.1 mg/kg, po; format: ADME, organism-based; parameters: dose 0.1 mg/kg, route oral; conditions: in vivo
Outline: (§2)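 Engrafted NSG (scid IL2Rgc null) mice infected with P. falciparum were given one oral dose per day for four days. Blood was sampled to measure parent and its sulfone metabolite.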

[9] = Cmax in Plasmodium falciparum 3D7 infected in non-myelodepleted NOD-SCID IL2Rgammanull mouse engrafted with human erythrocytes at 0.5 mg/kg, po; format: ADME, organism-based; parameters: dose 0.5 mg/kg, route oral; conditions: in vivo; outline: as §2
[10] = Tmax in Plasmodium falciparum 3D7 infected in non-myelodepleted NOD-SCID IL2Rgammanull mouse engrafted with human erythrocytes at 0.5 mg/kg, po; format: ADME, organism-based; conditions: in vivo
Outline: (§3)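 Humanized NSG mice infected with P. falciparum received one oral dose per day for 4 consecutive days. Blood was sampled for exposure, with levels of both parent and its main active metabolite measured. Tmax was taken from the blood concentration–time profile after oral dosing.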

[11] = Tmax in Plasmodium falciparum 3D7 infected in non-myelodepleted NOD-SCID IL2Rgammanull mouse engrafted with human erythrocytes at 10 mg/kg, po; format: ADME, organism-based; conditions: in vivo; outline: as §3
[12] = AUC (0 to 8 hrs) in Plasmodium falciparum 3D7 infected in non-myelodepleted NOD-SCID IL2Rgammanull mouse engrafted with human erythrocytes at 10 mg/kg, po; format: ADME, organism-based; parameters: time < 8 hr, dose 10 mg/kg, route oral; conditions: in vivo; outline: as §2
[13] = AUC (0 to 23 hrs) in Plasmodium falciparum 3D7 infected in non-myelodepleted NOD-SCID IL2Rgammanull mouse engrafted with human erythrocytes at 30 mg/kg, po; format: ADME, organism-based; parameters: dose 30 mg/kg, time < 23 hr, route oral; conditions: in vivo; outline: as §2

C[S+]([O-])c1ccc(-c2cnn3ccc(-c4cccc(S(=O)(=O)C5CC5)c4)cc23)cc1 (stereo not drawn)
Stability [1]: Stable | Activity [2]: 75% | MSD [3]: 7 days | concentration at 1 h [4]: 2960 nM | Drug metabolism [5]: 10.3 µM | bioavailability [6]: 14% | ED90 [7]: 0.5 mg/kg | Cmax [8]: 2 ng/mL | Cmax [9]: 4 ng/mL | Tmax [10]: 15 min | Tmax [11]: 2 h | AUC(0-t) at 8 h [12]: 293 ng·h/mL | AUC(0-t) at 23 h [13]: 1240 ng·h/mL
